# Laboratory results taken from ChEMBL document CHEMBL4732044, “Discovery of a promising agent IQZ23 for the treatment of obesity and related metabolic disorders” (Eur J Med Chem, 2020).
# The source made the active and inactive calls. The calls are words filed in the database; no cut-off is given here.
# Legend:
# 3T3-L1 [1] = experiment: Inhibition of mouse 3T3-L1 cells adipocyte differentiation assessed as reduction in adipogenic cocktail-induced C/EBPalpha protein expression at 0.3 to 1 uM after 24 hrs by Western blot analysis; format: functional, cell-based; settings: dose 0.3-1 µM
# Method in brief: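 3T3-L1 preadipocytes were exposed to adipogenic cocktail with compound (0.3 or 1 µM) and harvested on day 1. Lysates were resolved by SDS-PAGE, immunoblotted (primary antibody overnight at 4 °C, HRP secondary) and quantified by densitometry normalized to actin.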
# Mus musculus [2] = experiment: Antiobesity activity in high fat diet-induced obese C57BL/6J mouse model assessed as decrease in calorie intake at 20 mg/kg, ip administered for every other days for 6 weeks; format: functional, organism-based
# Method in brief: (§1)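 Male C57BL/6J mice (7–8 weeks) fed HFC diet (60% fat, 1% cholesterol) for up to 14 weeks. From week 9, given 20 mg/kg i.p. every other day for 6 weeks in saline with 10% ethanol and 10% castor oil, or vehicle. Body weight and food intake recorded daily. At end, mice fasted 6 h, anesthetized, and blood collected into EDTA. Plasma chemistry run on an auto-analyzer; insulin by ultra-sensitive ELISA.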
# 3T3-L1 [3] = experiment: Lipid lowering activity in mouse 3T3-L1 cells assessed as adipogenic cocktail-induced triglyceride levels at 1 uM by GPO-POD assay; format: functional, cell-based; settings: time day <=6
# Method in brief: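 Confluent 3T3-L1 cells were treated from day 0 in cocktail (IBMX, dexamethasone, insulin) for 3 days, then re-dosed in insulin medium for 3 more days. For dose–response, concentrations were 0–10 µM (0.01, 0.1, 0.3, 1, 3, 10). On day 6, cells were lysed in 0.2% Triton X-100 and TG was measured by GPO-POD and normalized to BCA protein as % of control. EC50 was fitted from the dose–response. N = 4.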
# 3T3-L1 [4] = experiment: Lipid lowering activity in mouse 3T3-L1 cells assessed as adipogenic cocktail-induced triglyceride levels at 1 uM after 3 to 6 days by GPO-POD assay relative to control; format: functional; settings: time 3-6 day
# Method in brief: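 3T3-L1 cells were differentiated (cocktail on days 0–3, insulin thereafter) with 1 µM compound present during defined windows (days 0–3, 3–6, 6–9, or 0–3/0–6/0–9). TG was measured at day 9 by GPO-POD after Triton X-100 lysis and sonication. TG was normalized to BCA protein and expressed as % of differentiated control.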
# Mus musculus [5] = experiment: Antiobesity activity in high fat diet-induced obese C57BL/6J mouse model assessed as decrease in fat mass at 20 mg/kg, ip administered for every other days for 6 weeks; format: functional, organism-based
# Mus musculus [6] = experiment: Antiobesity activity in high fat diet-induced obese C57BL/6J mouse model assessed as albumin level at 20 mg/kg, ip administered for every other days for 6 weeks by auto-analyzer method (reference value: 38.7 […]); format: functional; method in brief: as §1
# 3T3-L1 [7] = experiment: Activation of AMPK pathway in mouse 3T3-L1 cells assessed as increase in NRF2 mRNA expression at 0.3 to 1 uM after 24 hrs by RT-qPCR analysis; format: cell-based; settings: filed as activator, dose 0.3-1 µM
# Mus musculus [8] = experiment: Antiobesity activity in high fat diet-induced obese C57BL/6J mouse model assessed as free fatty acid level at 20 mg/kg, ip administered for every other days for 6 weeks by auto-analyzer method (reference value: 1668.5 +/- 144.6 uM); format: functional; method in brief: as §1
# [9] = MRT(0 to infinity) in Sprague-Dawley rat at 2 mg/kg, iv up to 24 hrs by LC-MS/MS analysis; format: ADME, organism-based; settings: in vivo
# Method in brief: (§2)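 Male SD rats (180–220 g, n = 3) received compound in ethanol/saline (5:95), either intravenously at 2 mg/kg or intragastrically at 5 mg/kg. Plasma was sampled at 0, 0.5, 1, 2, 4, 8, 12 and 24 h. Concentrations were measured by LC-MS/MS, and PK parameters were calculated from the concentration–time data.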
# [10] = AUC(0 to infinity) in Sprague-Dawley rat at 2 mg/kg, iv up to 24 hrs by LC-MS/MS analysis; format: ADME, organism-based; design: route intravenous, dose 2 mg/kg, time <=24; settings: in vivo
# Method in brief: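 Male Sprague-Dawley rats (180-220 g, n = 3) received a single intravenous dose of 2 mg/kg in ethanol/saline (5:95). Blood was sampled at 0, 30 min, 1, 2, 4, 8, 12 and 24 h after dosing and centrifuged to plasma. Plasma drug levels were measured by LC-MS/MS, and pharmacokinetic parameters were calculated from the concentration-time data.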
# Mus musculus [11] = experiment: Antiobesity activity in high fat diet-induced obese C57BL/6J mouse model assessed as AST level at 20 mg/kg, ip administered for every other days for 6 weeks by auto-analyzer method (reference value: 341.6 +/- 23.8 U/L); format: functional; method in brief: as §1
# [12] = Clearance in Sprague-Dawley rat at 2 mg/kg, iv up to 24 hrs by LC-MS/MS analysis; format: ADME, organism-based; settings: in vivo; method in brief: as §2
# 3T3-L1 [13] = experiment: Lipid lowering activity in mouse 3T3-L1 cells assessed as reduction in adipogenic cocktail-induced triglyceride levels at 1 uM incubated for 6 days by Oil-red O staining based assay; format: functional, cell-based; settings: time 6.0 day
# Method in brief: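 Differentiating 3T3-L1 cells were treated at 1 µM for 6 days, then washed with PBS and fixed in 4% formaldehyde for 1 h. Cells were stained with 0.3% Oil Red O for 30 min at room temperature in the dark and imaged at ×200.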
# Mus musculus [14] = experiment: Antiobesity activity in high fat diet-induced obese C57BL/6J mouse model assessed as cholesterol level at 20 mg/kg, ip administered for every other days for 6 weeks by auto-analyzer method (reference value: 6.2 +/- 0.3 mM); format: functional; method in brief: as §1
# 3T3-L1 [15] = experiment: Activation of AMPK pathway in mouse 3T3-L1 cells assessed as increase in […] mRNA expression at 1 uM after 24 hrs by RT-qPCR analysis; format: cell-based; settings: filed as activator
# 3T3-L1 [16] = experiment: Activation of AMPK pathway in mouse 3T3-L1 cells assessed as increase in TFAM mRNA expression at 1 uM after 24 hrs by RT-qPCR analysis; format: cell-based; settings: filed as activator
# [17] = MRT(0 to infinity) in Sprague-Dawley rat at 2 mg/kg, iv up to 24 hrs by LC-MS/MS analysis; settings: in vivo
Structure (SMILES),inhibition (3T3-L1 [1]),Activity (Mus musculus [2]),Activity (3T3-L1 [3]),Activity (3T3-L1 [4]),Activity (Mus musculus [5]),Activity (Mus musculus [6]),Activity (3T3-L1 [7]),Activity (Mus musculus [8]),MRT inf [9],AUC(0-inf) [10],Activity (Mus musculus [11]),clearance [12],Activity (3T3-L1 [13]),Activity (Mus musculus [14]),Activity (3T3-L1 [15]),Activity (3T3-L1 [16]),MRT inf [17]
COc1ccc2[nH]c(-c3nc(NCCCCN4CCCC4)c4ccccc4n3)c(C=O)c2c1,Active,inactive,Dose-dependent effect,61.8%,Active,30.4 g/L,Active,694.4 µM,5.7 h,314 ng·h/mL,163.7 U/L,107 mL/min/kg,Active,4.7 mM,–,–,–
CN(C)CCCNc1nc(-c2[nH]c3ccccc3c2C=O)nc2ccccc12,–,–,–,–,–,–,–,–,–,–,–,–,–,–,Active,Active,3.56 h
